PMC4339462 (Bioorganic & medicinal chemistry, 2015)
Counter-ions that a name gives are not always drawn.

Columns and labels:
[1] = system: εA-containing oligonucleotide; test: SPR binding of compounds to immobilized εA-containing oligonucleotide; conditions: 15 µM compound
Method in brief: (§1)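 Biacore T100 SPR. Biotinylated 50-mer oligonucleotide, undamaged or εA-containing, immobilised on a streptavidin-coated C1 chip. Test compound injected at 15 µM in 10 mM HEPES-KOH pH 7.6, 90 mM KCl, 0.05% surfactant P20, at 7°C. Binding read as background-subtracted RU over 60 s injections.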

[2] = system: undamaged (control) oligonucleotide; test: SPR binding of compounds to immobilized undamaged; conditions: 15 µM compound
Method in brief: as §1

[3] = target: T1, MPG (Homo sapiens, UniProt P29372); test: Gel-based MPG activity assay in whole cell extracts; assay type: biochemical; conditions: 0–300 µM compound
[4] = system: 8-oxoguanine DNA glycosylase (OGG1); test: Gel-based OGG1 activity assay; assay type: biochemical; conditions: 0, 20 and 40 µM; not dose-dependent
Method in brief: (§2)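 Purified recombinant OGG1 pre-incubated with test compound for 10 min at room temperature. Then reacted with a ³²P-labelled 8-oxo-dG-containing duplex oligonucleotide for 10 min at 37°C. Products resolved on denaturing 20% polyacrylamide/7 M urea gels at 60°C; band intensities quantified from X-ray film.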

[5] = system: HeLa cells; test: MTT assay; assay type: cell-based, human; conditions: concentrations used in the repair assay, 72 h
[6] = system: repair of 8-oxo-dG; test: Plasmid-based in-cell repair assay, 8-oxo-dG-containing M13mp18 plasmid; parameters: species or system human
Method in brief: (§3)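 Lesion (εA or 8-oxo-dG) was placed at the EcoRI site of M13mp18. A phosphorylated lesion primer was annealed to ssDNA, extended with T7 polymerase, ligated with T4 ligase, supercoiled and purified. A549 and HeLa cells (DMEM, 10% FBS, 1% antibiotic) were transfected with 0, 200 or 300 µM test compound. Recovered plasmids were cut with EcoRI (lesion site) and SacI (internal control), and repair was scored by plaque formation.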

[7] = system: A549 cells; test: MTT assay; assay type: cell-based, human; conditions: A549, concentrations used in the repair assay, 72 h
[8] = target: T1, MPG; test: SPR inhibition of hMPG binding to εA-containing substrate DNA; conditions: 40 µM morin hydrate
Method in brief: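 SPR with biotinylated εA-containing 50-mer oligonucleotide immobilised on a streptavidin C1 chip. Injections of 30 nM purified human MPG pre-mixed with test compound (0, 5, 10, 20, 40 µM), 60 s each. Binding taken as background-subtracted RU. Percent inhibition calculated as the decrease in RU versus DMSO.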

[9] = system: repair of εA; test: Plasmid-based in-cell repair assay, εA-containing M13mp18 plasmid; parameters: species or system human
Method in brief: as §3

[10] = system: APE1; conditions: high throughput screening; ref Pubchem Bioassay AID 485314 and 2517; cited from earlier work
[11] = system: apurinic/apyrimidinic endonuclease 1 (APE1); test: Gel-based APE1 activity assay; assay type: biochemical; conditions: 0, 20 and 40 µM
Method in brief: as §2, with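 “APE1” for “OGG1”, “³²P-labelled” for “³²P-labelled 8-oxo-dG-containing”, “oligonucleotide carrying a THF abasic-site analogue” for “oligonucleotide”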

[12] = system: DNA polymerase β; conditions: high throughput screening; ref Pubchem Bioassay AID 485314 and 2517; cited from earlier work

T1 sequence (P29372 18-298): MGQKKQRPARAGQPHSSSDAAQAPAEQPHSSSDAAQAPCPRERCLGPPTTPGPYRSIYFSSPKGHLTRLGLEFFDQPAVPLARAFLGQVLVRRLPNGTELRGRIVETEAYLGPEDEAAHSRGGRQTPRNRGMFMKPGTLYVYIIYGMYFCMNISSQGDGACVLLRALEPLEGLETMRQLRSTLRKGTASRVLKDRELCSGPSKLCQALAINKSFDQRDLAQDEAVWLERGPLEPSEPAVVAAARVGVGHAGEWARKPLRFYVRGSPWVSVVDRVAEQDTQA

Cc1cc2c(C(C)C)c(O)c(O)c(C=O)c2c(O)c1-c1c(C)cc2c(C(C)C)c(O)c(O)c(C=O)c2c1O [gossypol]
affinity for εA-containing DNA [1]: demonstrated affinity for DNA
affinity for unmodified (control) DNA [2]: demonstrated affinity for DNA

O=c1c(O)c(-c2ccc(O)c(O)c2)oc2cc(O)cc(O)c12 [Quercetin]
MPG activity in whole cell extract ([3]; HeLa extract): did not have an effect

O=C1c2c(O)ccc(O)c2C(=O)c2c(NCCNCCO)ccc(NCCNCCO)c21 [mitoxantrone dihydrochloride]
affinity for εA-containing DNA [1]: demonstrated affinity for DNA
affinity for unmodified (control) DNA [2]: demonstrated affinity for DNA

O.O=c1c(O)c(-c2ccc(O)cc2O)oc2cc(O)cc(O)c12 [morin hydrate]
effect on OGG1 activity [4]: some promiscuous inhibition
toxicity (cell survival) [5]: not toxic
repair of 8-oxo-dG in live cells ([6]; A549 cells, 0, 200, 300 µM): unaffected
repair of 8-oxo-dG in live cells ([6]; HeLa cells, 0, 200, 300 µM): unaffected
toxicity (cell survival) [7]: not toxic
affinity for εA-containing DNA [1]: no detectable affinity
inhibition of MPG DNA binding [8]: Complete inhibition
affinity for unmodified (control) DNA [2]: no detectable affinity
reduction in repair ([9]; 300 µM morin hydrate, A549 and HeLa cells): 50–60%
repair of εA in live cells ([9]; A549 cells, 0, 200, 300 µM): inhibited
repair of εA in live cells ([9]; HeLa cells, 0, 200, 300 µM): inhibited
IC50 ([9]; Homo sapiens, read-out: IC50 of MPG inhibition in live cells and in extracts): 100 to 300 µM
inhibition of APE1 [10]: inhibit
MPG activity in whole cell extract ([3]; A549 extract): inhibited
MPG activity in whole cell extract ([3]; HeLa extract): inhibited
effect on the activity of APE1 [11]: no effect
inhibition of DNA polymerase β [12]: inhibit
